# Experimental data taken from ChEMBL document CHEMBL1765039, “Geminal dialkyl derivatives of N-substituted pantothenamides: synthesis and antibacterial activity” (2011).
# What was measured:
# Staphylococcus aureus [1] = test: Antibacterial activity against 10^6 CFU/ml methicillin or oxacillin-resistant Staphylococcus aureus ATCC 43300 after 18 hrs by NCCLS broth microdilution method; assay type: functional; details: ATCC 43300, 18 h
# Summary of the method: (§1)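 Broth microdilution per NCCLS, in 96-well plates; strains grown on Trypticase soy media. Compounds dissolved in 10% (v/v) acetone in water, serially diluted to 0.5–256 µg/mL (10 levels, twofold). Wells inoculated with 10⁶ cfu/mL suspension, 37 °C for 18 h. MIC = lowest concentration with no visible growth, converted to µM by molecular weight; average of at least four separate experiments.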
# Staphylococcus aureus [2] = test: Antibacterial activity against Staphylococcus aureus 29213 at 150 ug/ml after 24 hrs by agar diffusion method; assay type: functional; details: Staphylococcus aureus, 29213, 24 h; read-out: DIZ
# Summary of the method: (§2)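 Agar diffusion per NCCLS. Mueller-Hinton agar plates were swab-inoculated and dried 5 min. Sterile 1 cm discs were loaded with compound solution and placed on the plates. Incubation was 24 h at 37 °C (A. baumannii, E. coli, K. pneumoniae, S. aureus) or 30 °C (B. subtilis). Read-out was inhibition zone diameter, with ampicillin as positive control.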
# Staphylococcus aureus [3] = test: Antibacterial activity against 10^6 CFU/ml oxacillin-susceptible Staphylococcus aureus ATCC 29213 after 18 hrs by NCCLS broth microdilution method; assay type: functional; details: ATCC 29213, 18 h; summary of the method: as §1
# Klebsiella pneumoniae = test: Antibacterial activity against Klebsiella pneumoniae 13883 at 150 ug/ml after 24 hrs by agar diffusion method; assay type: functional; details: Klebsiella pneumoniae, 13883, 24 h, read-out: DIZ; summary of the method: as §2
# Acinetobacter baumannii = test: Antibacterial activity against Acinetobacter baumannii 19606 at 150 ug/ml after 24 hrs by agar diffusion method; assay type: functional; details: Acinetobacter baumannii, 19606, 24 h, read-out: DIZ; summary of the method: as §2
# Escherichia coli = test: Activity of Escherichia coli pantothenate kinase
# Summary of the method: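 E. coli PanK, expressed and purified, at 278 nM in 50 mM Tris-HCl pH 7.6. Mix: ATP 1.5 mM, NADH 0.3 mM, phosphoenolpyruvate 0.5 mM, MgCl₂ 10 mM, KCl 20 mM, pyruvate kinase and lactate dehydrogenase (5 units each). Started by adding substrate (10–160). ADP formation was coupled to NADH loss, read at 340 nm, 25 °C. Kinetic parameters came from a Michaelis–Menten fit.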
Structure (SMILES),MIC (Staphylococcus aureus [1]),zone of inhibition at 150 µg/mL (Staphylococcus aureus [2]),MIC (Staphylococcus aureus [3]),zone of inhibition at 150 µg/mL (Klebsiella pneumoniae),zone of inhibition at 150 µg/mL (Acinetobacter baumannii),Km (Escherichia coli),kcat (Escherichia coli)
CCCCCNC(=O)CCNC(=O)[C@H](O)[C@@](C)(CO)CC(C)C,51 µM,16 mm,101 µM,< 11 mm,< 11 mm,–,–
C=CC[C@](C)(CO)[C@@H](O)C(=O)NCCC(=O)NCCCCCCCCC,1 µM,16 mm,1 µM,< 11 mm,< 11 mm,–,–
CCCCCNC(=O)CCNC(=O)[C@H](O)C(CO)(CCC)CCC,> 744 µM,16 mm,> 744 µM,< 11 mm,< 11 mm,–,–
CCCCCNC(=O)CCNC(=O)[C@H](O)[C@@](C)(CO)CC1CC1,24 µM,16 mm,24 µM,< 11 mm,< 11 mm,–,–
C=CCC(CO)(CC=C)[C@@H](O)C(=O)NCCC(=O)NCCCCC,376 µM,16 mm,376 µM,< 11 mm,< 11 mm,–,–
CCCCCNC(=O)CCNC(=O)[C@H](O)C(C)(C)CO,7 µM,16 mm,7 µM,< 11 mm,< 11 mm,–,–
CCCCCNC(=O)CCNC(=O)[C@H](O)[C@@](C)(CO)CC1CCC1,374 µM,16 mm,374 µM,< 11 mm,< 11 mm,–,–
CCCCCNC(=O)CCNC(=O)[C@H](O)[C@](C)(CC)CO,7 µM,16 mm,7 µM,< 11 mm,< 11 mm,–,–
CCCCCCCCCNC(=O)CCNC(=O)[C@H](O)C(C)(C)CO,0.4 µM,16 mm,0.4 µM,< 11 mm,< 11 mm,–,–
C=CC[C@](C)(CO)[C@@H](O)C(=O)NCCC(=O)NCCCCC,3.2 µM,16 mm,3.2 µM,< 11 mm,< 11 mm,534 µM,0.87 s⁻¹
CCCCCC[C@](C)(CO)[C@@H](O)C(=O)NCCC(=O)NCCCCC,> 715 µM,16 mm,> 715 µM,< 11 mm,< 11 mm,–,–
CCCCCNC(=O)CCNC(=O)[C@H](O)[C@@](C)(CO)CCC,13 µM,16 mm,13 µM,< 11 mm,< 11 mm,–,–
CCCCCNC(=O)CCNC(=O)[C@H](O)[C@@](C)(CO)Cc1ccccc1,> 703 µM,16 mm,> 703 µM,< 11 mm,< 11 mm,–,–
